Results as given in the RNAGym collection of RNA variant scans (doi:10.1126/science.aae0568).
Variants at the floor of the assay were thinned out.

B1: tRNA (parent)
chain: GUUCCGUUGGCGUAAUGGUAACGCGUCUCCCUCCUAAGGAGAAGACUGCGGGUUCGAGUCCCGUACGGAACG

Variants of: B1
Assay: yeast fitness relative to wild type (ratio to wild type); higher = fitter; tRNA-Arg(CCU), competitive growth, 37 C, YPD
Summary of the method: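 Start and end populations of a pooled competition were compared by 100-nucleotide paired-end sequencing of gene amplicons. The Saccharomyces cerevisiae strains carried tRNA-Arg(CCU) gene variants at the native genomic locus, synthesised with a 3% per-site mutation rate at 69 sites, and competed in YPD at 37°C for 24 hours in six parallel replicates. Darwinian fitness relative to wild type was based on the change in genotype frequencies. Genotypes required ≥ 100 starting reads, and estimates < 0.5 were set to 0.5.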

C31G A36C C49G and C29G C33U cannot be ordered by yeast fitness: ≤ 0.5 for the first, ≤ 0.5 for the second.

C30U U32A A36U A37U C62U and C29U A40U G41C cannot be ordered by yeast fitness: ≤ 0.5 for the first, ≤ 0.5 for the second.

Compared with C30U G50C U59A, C29U G41C C49A is higher in yeast fitness: ≤ 0.5 for the first, 0.62 for the second.

First: C30A G48C C61U
Second: C30U C31U A37G A43G G52A
The yeast fitness of the first is higher: 0.631 for the first, ≤ 0.5 for the second.

C30U C31G C34G C66A and C29U C30A C61U cannot be ordered by yeast fitness: ≤ 0.5 for the first, ≤ 0.5 for the second.

C29U C30A C61G and C29G C33U C61U A69C cannot be ordered by yeast fitness: ≤ 0.5 for the first, ≤ 0.5 for the second.

Compared with C29G G38A G44A C46U C62G, C30U G67U is higher in yeast fitness: ≤ 0.5 for the first, 0.83 for the second.

Going from C29U C49U C55G G58A to C30A C46A, the yeast fitness rises from ≤ 0.5 to 1.

C30A C46A A57G C60A and C30G C34U A42U G68A cannot be ordered by yeast fitness: ≤ 0.5 for the first, ≤ 0.5 for the second.

C29U C31U U54G A65U A69U and C30G C46G A57U C66U A70U cannot be ordered by yeast fitness: ≤ 0.5 for the first, ≤ 0.5 for the second.

C29U G38C C49U G68A and C31A C33G A42C G48A U54A cannot be ordered by yeast fitness: ≤ 0.5 for the first, ≤ 0.5 for the second.

Compared with C30A G39A, C30A G39U is lower in yeast fitness: 0.833 for the first, 0.772 for the second.

Going from C30A C31A C49U C55G to C30U A65C, the yeast fitness rises from 0.672 to 0.841.

First: C30G A57U C62U
Second: C30U A45U A69G
The yeast fitness of the first is lower: ≤ 0.5 for the first, 0.566 for the second.

First: C30U A45U A69U
Second: C31G A43G C49U C61A
The yeast fitness of the first is higher: 0.797 for the first, ≤ 0.5 for the second.

Compared with C30U A36G G44A, C30A C33G A40G is lower in yeast fitness: 0.638 for the first, ≤ 0.5 for the second.

Going from C29G G50C A65U to C30A A43G G50C, the yeast fitness rises from ≤ 0.5 to 0.767.

C30G C46A U47G C49A G52A G58C U64G A65G A69G and C30G A43U G48C C55A C66U cannot be ordered by yeast fitness: ≤ 0.5 for the first, ≤ 0.5 for the second.

C29U C31A A43G G67C and C29G U32C A40U C61U C66U cannot be ordered by yeast fitness: ≤ 0.5 for the first, ≤ 0.5 for the second.

Going from C31G A37C G52C C61G C66U to C29U G51C, the yeast fitness rises from ≤ 0.5 to 0.57.

C29G C34A A37G and C31A G48C C61A A70G cannot be ordered by yeast fitness: ≤ 0.5 for the first, ≤ 0.5 for the second.

Going from C30G C33A A36U A65C to C29G U35A G48C, the yeast fitness falls from 0.535 to ≤ 0.5.

Going from C29U C34A A70U to C30G A42C U59A C60U, the yeast fitness rises from ≤ 0.5 to 0.507.

First: C30A C31U
Second: C31A G39C
The yeast fitness of the first is higher: 1 for the first, 0.659 for the second.

Going from C31G A42U C62U to C31A C49A G56A A65G C66A G68C, the yeast fitness falls from 0.742 to ≤ 0.5.

First: C30G C34G
Second: C30U A45C A69U
The yeast fitness of the first is lower: ≤ 0.5 for the first, 0.704 for the second.

Compared with C31G A36C U47C, C30A U64G is higher in yeast fitness: ≤ 0.5 for the first, 0.793 for the second.

First: C30A U35C U59C G63A
Second: C29U G39C
The yeast fitness of the first is lower: 0.584 for the first, 0.65 for the second.

Going from C29U G39U to C30G G38C, the yeast fitness falls from 1.07 to 0.741.

Going from C29G C33U G58C C60G C62A to C30A A42U C55U C66A, the yeast fitness rises from ≤ 0.5 to 0.531.

C30G G58C C60U A65G and C30U C55U G67U cannot be ordered by yeast fitness: ≤ 0.5 for the first, ≤ 0.5 for the second.

Going from C29G G38A A43G G50A to C30G A36U C61U, the yeast fitness rises from ≤ 0.5 to 0.504.

C29G U32A U47C C62A and C30U A36G G44A C66U cannot be ordered by yeast fitness: ≤ 0.5 for the first, ≤ 0.5 for the second.

Going from C31A U64G A69C to C30A U59G, the yeast fitness rises from ≤ 0.5 to 0.775.

Compared with C29U G39A G67A, C29U G41U is higher in yeast fitness: 0.565 for the first, 0.769 for the second.

First: C31A G52C A65U
Second: C30U C46A A70C
The yeast fitness of the first is lower: ≤ 0.5 for the first, 0.82 for the second.

C31G A43U C46G C66U A70U and C31A U35C G41A A57G cannot be ordered by yeast fitness: ≤ 0.5 for the first, ≤ 0.5 for the second.

Going from C30A G50C C66U to C31G A42C C55U G68A, the yeast fitness rises from ≤ 0.5 to 0.542.

C30U G44A G48C and C29G G44A G56C C62A G67C cannot be ordered by yeast fitness: ≤ 0.5 for the first, ≤ 0.5 for the second.

Going from C29U A43C A69U to C31G A37C C60U, the yeast fitness falls from 0.673 to ≤ 0.5.

Going from C30G A40U A70U to C30U A43C G52A, the yeast fitness falls from 0.526 to 0.516.

C29U G39U C49G and C30U G38C U59A cannot be ordered by yeast fitness: ≤ 0.5 for the first, ≤ 0.5 for the second.
